Consider 6 molecules from ChEMBL document CHEMBL4316590, “Discovery and synthesis of novel beesioside I derivatives with potent anti-HIV activity” (Eur J Med Chem, 2019).

For orientation: EC50 means the concentration giving half of the maximal effect. As a reminder, the CC50 is the concentration at which the toxic effect on the cells reaches its halfway point.

Data set [1] is described as follows: Therapeutic index, ratio of CC50 for human MT4 cells to EC50 for HIV1 NL4-3 infected in human MT4 cells. Format: toxicity, cell-based. The following applies: read-out: Ratio CC50/EC50. A digest of the protocol:
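TI calculated as CC50 (CellTiter-Glo, MT4 cells, 3 days) divided by EC50 (HIV-1 NL4-3 Nanoluc-sec multicycle replication in MT4 cells, luciferase read-out); CC50/EC50 below 5 taken as no selective anti-HIV activity.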

Data set [2] deals with Human immunodeficiency virus 1. The experiment in a line: Antiviral activity against HIV1 NL4-3 infected in human MT4 cells by luciferase reporter gene assay. Format: functional, organism-based. A digest of the protocol:
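HIV-1 NL4-3 Nanoluc-sec reporter virus (secreted NanoLuc insert) infecting MT4 cells, multicycle replication format, compounds at various concentrations; replication read as NanoLuc luciferase activity (Nano-Glo).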
Background: In a reporter assay the amount or activity of a reporter protein is the signal.

A further data set has as its system MT4. Briefly: Cytotoxicity against human MT4 cells assessed as reduction in cell viability after 3 days by CellTiter-Glo luminescent assay. The data set is classed as cell-based. Particulars: mt4, 72 h; call rule not given here. In general terms: In ATP-based viability assays light output follows the ATP content of the culture.
[3] abbreviates: Human immunodeficiency virus 1, NL4-3, MT4, read-out: EC50.

`CC(=O)O[C@H]1[C@H](O)[C@@]2(C)[C@@H]3CC[C@H]4C(C)(C)[C@@H](O[C@@H]5OC[C@@H](O)[C@H](O)[C@H]5O)CC[C@@]45C[C@@]35CC[C@@]23CO[C@@](C)(CCC(=O)C(C)(C)O)[C@@H]13`: the selectivity ratio in data set [1] is less than 5. In data set [2] (setting [3]), the concentration for a half-maximal effect (EC50) is greater than 10 µM. For the same molecule, the CC50 in the data set with MT4 is greater than 40 µM.
For `CC(=O)O[C@H]1[C@@H]2O[C@@]3(C(C)(C)O[C@H]4O[C@H](CO)[C@@H](O)[C@H](O)[C@H]4O)CC[C@](C)(O3)[C@@H]2[C@@]2(C)CC[C@@]34C[C@@]35CC[C@H](O[C@@H]3OC[C@@H](O)[C@H](O)[C@H]3O)C(C)(C)[C@@H]5CC[C@H]4[C@]12C` the same measures were 9.4, 3.76 µM and 35.4 µM.
Turning to `C[C@@H]1O[C@@H](O[C@H]2[C@H](O[C@H]3CC[C@]45C[C@]46CC[C@]4(C)[C@@H]([C@]7(C)CC[C@@H](C(C)(C)O)O7)[C@@H](O)C[C@@]4(C)[C@@H]6[C@@H](O)C[C@H]5C3(C)C)OC[C@@H](O)[C@@H]2O)[C@H](O)[C@H](O)[C@H]1O`, in data set [1], the selectivity ratio was less than 5. In addition, the concentration giving a half-maximal response (EC50) in data set [2] (setting [3]) was greater than 10 µM. Also, in the data set on MT4, the cytotoxic concentration (CC50) was greater than 40 µM.
As to `C[C@@H]1O[C@@H](O[C@H]2[C@H](O[C@H]3CC[C@]45C[C@]46CC[C@]4(C)[C@@H]([C@]7(C)CC[C@@H](C(C)(C)O)O7)[C@@H](O)C[C@@]4(C)[C@@H]6CC[C@H]5C3(C)C)OC[C@@H](O)[C@@H]2O)[C@H](O)[C@H](O[C@@H]2O[C@H](CO)[C@@H](O)[C@H](O)[C@H]2O)[C@H]1O`, in data set [1], the selectivity ratio was less than 5. In addition, in data set [2] (setting [3]), the EC50 was greater than 10 µM. The CC50 with MT4 is greater than 40 µM.
In the case of `CC(=O)O[C@H]1[C@@H](OC(C)=O)[C@@]2(C)[C@@H]3CC[C@H]4C(C)(C)[C@@H](OC(=O)CC(C)CC(=O)O)CC[C@@]45C[C@@]35CC[C@@]23CO[C@@]2(C(C)(C)O)CC[C@](C)(O2)[C@@H]13` (mixture of isomers), the selectivity ratio in data set [1] was less than 5. Moreover, in data set [2], the EC50 entry is “Not Active”. For the same molecule, the CC50 with MT4 was greater than 20 µM.
Regarding `C=C(C)[C@@H]1CC[C@]2(C(=O)O)CC[C@]3(C)[C@H](CC[C@@H]4[C@@]5(C)CC[C@H](OC(=O)CC(C)(C)C(=O)O)C(C)(C)[C@@H]5CC[C@]43C)[C@@H]12` [BEVIRIMAT], the selectivity ratio in data set [1] was 612. Further, the EC50 in data set [2] (setting [3]) was 0.026 µM. Also, in the data set on MT4, the cytotoxic concentration (CC50) stood at 15.9 µM.
